Screening data (PubChem)
ATG4B inh: blocks human ATG4B protease cleavage of LC3 substrate | ATG4B cleavage of LC3-PLA2, NBD-HPC fluorescence, 1 h | AID 504462 | hit rate 0.51% among 340,000 | inhibition, % at 8.33 µM; in the data active = inhibition above about 40%
Target sequence (Q9Y4P1 whole entry, looked up): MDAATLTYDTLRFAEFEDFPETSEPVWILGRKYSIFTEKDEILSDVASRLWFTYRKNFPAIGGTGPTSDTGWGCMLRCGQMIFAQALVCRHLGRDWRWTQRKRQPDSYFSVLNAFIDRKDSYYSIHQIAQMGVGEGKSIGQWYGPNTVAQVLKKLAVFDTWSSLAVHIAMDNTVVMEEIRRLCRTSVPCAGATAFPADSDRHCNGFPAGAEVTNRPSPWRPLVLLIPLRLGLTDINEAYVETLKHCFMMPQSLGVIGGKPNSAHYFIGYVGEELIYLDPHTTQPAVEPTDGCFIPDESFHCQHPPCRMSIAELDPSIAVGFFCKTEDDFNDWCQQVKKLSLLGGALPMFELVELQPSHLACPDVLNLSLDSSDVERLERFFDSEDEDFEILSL
LANA-H2A inh: blocks KSHV LANA binding to histone H2A/H2B | cell-free LANA-H2A/H2B peptide, fluorescence polarization | inhibition, % (no concentration beside the values) | Q9QR71 | hit rate 0.6% among 320,000 | AID 2629; in the data active = inhibition mostly above about 10%, no sharp cut-off; inactive = mostly below about 6.7%
Bfl-1 A1 inh: inhibitors of the anti-apoptotic protein A1, read as caspase activation. MEF A1-2A-BIM cells, Caspase-Glo 3/7 luminescence, 3 h; percent of clofoctol response, vehicle zero. caspase activation, % (concentration not given with the values). hit rate 0.066% among 330,000. AID 2462;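 active = over half of replicate activation scores above 10%, or exactly half above 10 with the replicate mean above 10; inconclusive = replicate mean below 10 yet half the replicates above 10; inactive = over half of replicates below 10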
HDAC3 inh: human HDAC3 inhibition; hit rate 0.15% among 320,000; recombinant HDAC3, fluorogenic peptide/trypsin coupled, fluorescence; O15379; inhibition, % at 8.3 µM; AID 2718; in the data active = inhibition above about 26%, passing the limit was not always enough; inconclusive = no clear call, values can overlap the other calls
AI-2 QS modul: modulators of Vibrio harveyi AI-2 quorum sensing system; activity change, % at 7.5 µM; Vibrio harveyi JMH597 AI-2 luminescence/OD600 ratio, 9 h; stronger effect = lower value; strain lacks LuxN and CqsS sensors; 0 = neutral-control median; hit rate 0.4% among 300,000; AID 2094; in the data active = activity change below about -75%, passing the limit was not always enough; inconclusive = no clear call, values can overlap the other calls;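 also: luminescence divided by OD600 gain over 9 h not by final OD600 alone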
HKDC1 inhibitor: inhibitors of human hexokinase HKDC1 | Q2TB90 | recombinant HKDC1, G6PDH/diaphorase resazurin coupled fluorescence | inhibition, % at 20 µM | hit rate 0.16% among 340,000;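 active = inhibition above about 35% when tested at 20 µM, limit read from the data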;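 also: plate controls were DMSO wells with enzyme for no effect and DMSO wells lacking enzyme for full effect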
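Material – in-house recombinant HK5 (HKDC1) enzyme · Quantity – HKDC1 at 5 µg/mL · Buffer or medium – pH 8.0 Tris buffer with 10 mM MgCl2 · Reagent – glucose with 1 mM ATP · Dosing – single 20 µM dose · Times – reaction time 90 min, room temperature, protected from light · Technique – resorufin fluorescence at 613 nm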
ATG4B conf: ATG4B (human) inhibition, single-dose confirmed. inhibition, % at 8.33 µM. ATG4B protease fluorescent substrate cleavage assay. AID 504757. shares compounds with ATG4B inh. hit rate 92% among 320; in the data active = inhibition above about 39%
PLA2 ctr: PLA2 (human) inhibition in ATG4B counter-screen; shares compounds with ATG4B inh; purified PLA2, NBD-C6-HPC fluorescence, 45 min; inhibition, % at 8.33 µM; hit rate 66% among 1,600; AID 588402; in the data active = inhibition above about 50%
An asterisk follows results filed as active; ? = inconclusive; . = no result shown. The list is not random: actives were taken first. Their share in the collection is about 1.8%.

SMILES	ATG4B inh	LANA-H2A inh	Bfl-1 A1 inh	HDAC3 inh	AI-2 QS modul	HKDC1 inhibitor	PLA2 ctr	others
CC(Cc1c[nH]c2ccccc12)C(=O)N1CCN(c2ccccc2F)CC1 (stereo not given)	-2	6	1	2	-6	1	.
Cc1ccc(OCCC(=O)OCC(=O)Nc2ccc(F)cc2)cc1	6	2	0	2	12	-3	.
Cc1ccc(NC(=O)c2ncn(CC(=O)N3CCN(c4ccccn4)CC3)n2)cc1C	-8	.	.	.	.	-6	.
O=C(COC(=O)Cc1ccccc1F)Nc1ccc(SC(F)F)cc1	0	2	0	6	-20	-11	.
CN(C)/C=C1\Oc2ccc3ccccc3c2C1=O	-9	2	2	0	4	12	.
Cc1ccc2nc(N/N=C/c3ccccc3F)nc(-c3ccccc3)c2c1	46*	.	0	.	8	-4	40	ATG4B conf=75*
Cc1ccc(C(=O)NCCOc2ccc(Cl)cc2)cc1	16	-7	1	2	?	-4	.
CCn1cc(C(=O)OCC(=O)c2cc(C)n(-c3ccccc3F)c2C)c(=O)c2ccc(C)nc21	71*	-3	0	11	-9	-10	75*
O=C(Nc1ccc2nc(-c3cccs3)c(-c3cccs3)nc2c1)NC1CC1	72*	-3	1	3	-3	2	81*
Clc1ccc(CNCCCSc2ncccn2)cc1	5	2	-1	0	12	-2	.
Cc1ccc(C)c(Cn2nnc(C(=O)Nc3ccc4c(c3)OCCO4)c2N)c1	55*	1	0	10	15	3	65*
CC(C)NC(=O)NC(=O)CN1C(=O)NC(Cc2c[nH]c3ccccc23)C1=O (stereo not given)	-8	2	0	-5	20	-10	.
Cc1c(Cl)cccc1NS(=O)(=O)c1ccc2c(c1)C1C=CCC1C(c1ccc(C(=O)O)cc1)N2 (stereo not given)	101*	4	1	-1	.	10	92*
O=C(O)c1cccc2c(-c3ccccc3)c(-c3ccccc3)[nH]c12	69*	-3	0	15	14	1	75*
CC1CN=C(c2cccn2Cc2ccc(F)cc2Cl)O1 (stereo not given)	43*	-5	1	9	30	-1	53*
Cc1cccn2c(=O)c(/C=C(\C#N)C(=O)NCc3ccco3)c(N3CCCCCC3)nc12	24	-2	-1	6	18	1	.
CCN1C(C(=O)c2ccccc2)=C(Nc2ccccc2C)c2ccccc2S1(=O)=O	51*	-2	0	7	34	0	55*
Cc1ccc(NC(=O)CCN2C(=O)C3CCCCC3C2=O)c(O)c1 (stereo not given)	-9	0	0	0	14	-4	.
COc1ccc(CC(=O)N2CCN(S(=O)(=O)c3cccs3)CC2)cc1OC	-5	0	0	5	6	-2	.
CCN1/C(=C/C(C)=C/c2sc3ccccc3[n+]2CC)Sc2ccccc21	52*	-46	-1	0	-170*	-2	37	ATG4B conf=49*
NC(=O)c1ccc(Oc2ccc(Cl)cc2)c([N+](=O)[O-])c1	59*	-5	0	-4	12	2	58*
Cc1cccc(Cc2cnc(N3C(=N)SC(c4ccccc4)C3=O)s2)c1 (stereo not given)	50*	.	0	.	38	-3	43
O=C(O)c1ccccc1C(=O)Nc1ccc(Oc2cccc3ccccc23)cc1	29	.	.	.	41	21	.
COc1ccccc1C1C2=C(N=c3s/c(=C/c4cccc(OCC(=O)O)c4)c(=O)n31)c1ccccc1CC2 (stereo not given)	50*	-8	0	15	.	11	56*
